Measured values: paper PMC11375723 (ACS Omega, 2024)

Assays:
Type in all cases: cell-based, human
[1] = system: HT-1080 fibrosarcoma cells; assay: Resazurin antiproliferative microtiter assay, HT-1080; conditions: read-out: IC50, μM (± SEM), HT-1080, 48 h drug exposure
In short: (§1)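 Human cells at 37 °C, 5% CO2, with 10% cosmic calf serum in DMEM/F12 (A549), DMEM (MDA-MB-231, HFF) or EMEM (HT-1080, MRC-5). Plated 5,000 cells/180 µL and left 24 h to adhere. Test compound 0.1–100 µM, quadruplicate, 2–3 repeats, 48 h. Then 0.1% resazurin; fluorescence ex 530/em 590 after 24–48 h.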

[2] = system: A549 lung carcinoma cells; assay: Resazurin antiproliferative microtiter assay, A549; conditions: read-out: IC50, μM (± SEM), A549, 48 h drug exposure
In short: as §1

[3] = system: MDA-MB-231 breast carcinoma cells; assay: Resazurin antiproliferative microtiter assay, MDA-MB-231; conditions: read-out: IC50, μM (± SEM), MDA-MB-231, 48 h drug exposure
In short: as §1

IC50 [1]	Compound	IC50 [2]	IC50 [3]
< 1 µM	Pyrrolidine-2-(4-methoxyphenyl)diazothioformamide – Cu(l)I [Compound 4b]		
< 1 µM	Piperidine-2-(4-methoxyphenyl)diazothioformamide – Cu(l)Br [Compound 5c]		

Compound	IC50 [1]	IC50 [2]	IC50 [3]
N.N.[Cl][Pt][Cl] [Cisplatin]	17.5 µM	19 µM	48.6 µM
